Reference: article PMC11649739 (Clinical Pharmacokinetics, 2024)
Several values for one entry are separate records, joined by “and”; a condition that tells them apart may be missing. Equal entries are not always repeated. Where two headings read alike, the source gives them in different places.

Assays:
[1] = format: in vivo, human; conditions: human, plasma, oral; for AUC: Entire AUC; for Cmax: Entire Cmax
Procedure, shortened: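 Ensitrelvir was dosed once daily, 375 mg on day 1 then 125 mg on days 2–5, or 750/250 mg. A population PK model was fitted to 8034 plasma concentrations from 2060 healthy and SARS-CoV-2-infected participants: two-compartment, first-order absorption, with covariates tested on CL/F. Empirical Bayesian estimates from the final model were used to calculate individual exposures for SCORPIO-SR phase III participants.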

[2] = test system: cytochrome P450 3A; conditions: drug interactions; cited from earlier work
[3] = test system: SARS-CoV-2; conditions: cited from earlier work
[4] = test system: P-glycoprotein; conditions: drug interactions; cited from earlier work
[5] = test system: SARS-CoV-2; format: in vivo, human
Procedure, shortened: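 Phase III SCORPIO-SR participants received ensitrelvir or placebo. Dosing was once daily for 5 days, either 375 mg on day 1 then 125 mg on days 2–5, or 750 mg then 250 mg. Day-1 C24 (also Cmax and AUC) came from empirical Bayesian post hoc estimates. For placebo these were set to 0. Exposures were split into quartiles and boxplotted against change from baseline in viral RNA on day 4. Sub-LLOQ RNA values were set to LLOQ.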

[6] = cited from earlier work
[7] = Mean, 250 mg group: 750 mg on day 1 and 250 mg on days 2–5
[8] = Median, 250 mg group: 750 mg on day 1 and 250 mg on days 2–5
[9] = body weight 35.0 and 156.0 kg vs median
[10] = final model no. 511, body weight 62.6 kg

Q: Which concentration at 24 h ([1]; C24_d1, Median, 125 mg group: 375 mg on day 1 and 125 mg on days 2–5, 24 h postdose on day 1) does the source give for `Cn1cnc(Cn2c(=O)[nH]/c(=N\c3cc4cn(C)nc4cc3Cl)n(Cc3cc(F)c(F)cc3F)c2=O)n1` [ensitrelvir] here?
A: 16500 ng/mL

Q: What about the concentration at 24 h ([1]; C24_d1, Median, 250 mg group: 750 mg on day 1 and 250 mg on days 2–5, 24 h postdose on day 1) of the same compound?
A: 34200 ng/mL

Q: And the concentration at 24 h ([1]; C24_d1, Minimum, 125 mg group: 375 mg on day 1 and 125 mg on days 2–5, 24 h postdose on day 1)?
A: 8430 ng/mL

Q: What about the concentration at 24 h ([1]; C24_d1, Minimum, 250 mg group: 750 mg on day 1 and 250 mg on days 2–5, 24 h postdose on day 1) of the same compound?
A: 19400 ng/mL

Q: What about the concentration at 24 h ([1]; C24_d5, Maximum, 125 mg group: 375 mg on day 1 and 125 mg on days 2–5, 24 h postdose on day 5) of the same compound?
A: 35200 ng/mL

Q: What about the concentration at 24 h ([1]; C24_d5, Maximum, 250 mg group: 750 mg on day 1 and 250 mg on days 2–5, 24 h postdose on day 5) of the same compound?
A: 80900 ng/mL

Q: What about the concentration at 24 h ([1]; C24_d5, Mean, 125 mg group: 375 mg on day 1 and 125 mg on days 2–5, 24 h postdose on day 5) of the same compound?
A: 19500 ng/mL

Q: And the concentration at 24 h ([1]; C24_d5, Mean, 250 mg group: 750 mg on day 1 and 250 mg on days 2–5, 24 h postdose on day 5)?
A: 41800 ng/mL

Q: And the concentration at 24 h ([1]; C24_d5, Median, 125 mg group: 375 mg on day 1 and 125 mg on days 2–5, 24 h postdose on day 5)?
A: 19200 ng/mL

Q: And the concentration at 24 h ([1]; C24_d5, Median, 250 mg group: 750 mg on day 1 and 250 mg on days 2–5, 24 h postdose on day 5)?
A: 40800 ng/mL

Q: What about the concentration at 24 h ([1]; C24_d5, Minimum, 125 mg group: 375 mg on day 1 and 125 mg on days 2–5, 24 h postdose on day 5) of the same compound?
A: 10500 ng/mL

Q: What about the concentration at 24 h ([1]; C24_d5, Minimum, 250 mg group: 750 mg on day 1 and 250 mg on days 2–5, 24 h postdose on day 5) of the same compound?
A: 24300 ng/mL

Q: What about the AUC ([1]; Mean, 125 mg group: 375 mg on day 1 and 125 mg on days 2–5) of the same compound?
A: 2570 µg·h/mL

Q: What about the AUC [1, 7] of the same compound?
A: 5430 µg·h/mL

Q: What about the AUC ([1]; Median, 125 mg group: 375 mg on day 1 and 125 mg on days 2–5) of the same compound?
A: 2530 µg·h/mL

Q: And the AUC [1, 8]?
A: 5320 µg·h/mL

Q: What about the Cmax [1, 7] of the same compound?
A: 56.4 µg/mL

Q: What about the Cmax [1, 8] of the same compound?
A: 55.1 µg/mL

Q: What about the “inhibition of cytochrome P450 3A” value [2] of the same compound?
A: inhibits

Q: What about the “time to five COVID-19 symptoms” value ([3]; 125-mg group, phase III of SCORPIO-SR) of the same compound?
A: 167.9 h

Q: And the “clearance of SARS-CoV-2” value ([3]; both dose groups 375/125 mg and 750/250 mg)?
A: rapid clearance of SARS-CoV-2

Q: And the “inhibition of P-glycoprotein” value [4]?
A: inhibits

Q: And the “Interindividual variability of CL/F” value (base model)?
A: 28.9%

Q: What about the “Interindividual variability of Ka” value (base model) of the same compound?
A: 88.1%

Q: And the “Interindividual variability of Vc/F” value (base model)?
A: 23.2%

Q: And the “range of the ratios of the minimum and maximum values to the median of BW for AUC” value [9]?
A: 0.623–1.353

Q: And the “range of the ratios of the minimum and maximum values to the median of BW for Cmax” value [9]?
A: 0.410–1.741

Q: And the “Interindividual variability of CL/F, Estimate (95% CI)” value (final model no. 511)?
A: 21.3% and 21.3 (19.7–22.8) %

Q: What about the “Interindividual variability of Ka, Estimate (95% CI)” value (final model no. 511) of the same compound?
A: 72.9% and 72.9 (64.3–80.6) %

Q: And the “Interindividual variability of Vc/F, Estimate (95% CI)” value (final model no. 511)?
A: 14.7% and 14.7 (12.8–16.3) %

Q: What about the “Intraindividual variability: additive residual error, Estimate (95% CI)” value (final model no. 511) of the same compound?
A: 0.0317 (0.0224–0.0410) µg/mL

Q: And the “Intraindividual variability: proportional residual error, Estimate (95% CI)” value (final model no. 511)?
A: 19.9 (18.5–21.3) %

Q: What about the “Q/F, Estimate (95% CI)” value (final model no. 511) of the same compound?
A: 0.539 (0.321–0.757) L/h

Q: What about the “Vp/F, Estimate (95% CI)” value (final model no. 511) of the same compound?
A: 2.50 (1.80–3.20) L

Q: What about the “CL/F, Estimate (95% CI)” value [10] of the same compound?
A: 0.211 (0.208–0.214) L/h

Q: And the “Vc/F, Estimate (95% CI)” value [10]?
A: 14.7 (13.9–15.5) L

Q: What about the “Additive residual error, Bootstrap estimate Median (95% CI)” value (final model no. 511, bootstrap) of the same compound?
A: 0.0331 (0.00945–0.0570) µg/mL

Q: And the “CL/F, Bootstrap estimate Median (95% CI)” value (final model no. 511, bootstrap)?
A: 0.211 (0.207–0.214) L/h

Q: What about the “Effect of body weight on Vc/F, Bootstrap estimate Median (95% CI)” value (final model no. 511, bootstrap) of the same compound?
A: 1.04 (0.959–1.11)

Q: What about the “Effect of food on Ka, Bootstrap estimate Median (95% CI)” value (final model no. 511, bootstrap) of the same compound?
A: 0.599 (0.447–1.00)

Q: And the “Effect of formulation on Ka, Bootstrap estimate Median (95% CI)” value (final model no. 511, bootstrap)?
A: 0.367 (0.280–0.469)

Q: What about the “Interindividual variability of CL/F, Bootstrap estimate Median (95% CI)” value (final model no. 511, bootstrap) of the same compound?
A: 21.3 (20.0–23.0) %

Q: And the “Interindividual variability of Ka, Bootstrap estimate Median (95% CI)” value (final model no. 511, bootstrap)?
A: 72.1 (64.4–80.4) %

Q: And the “Interindividual variability of Vc/F, Bootstrap estimate Median (95% CI)” value (final model no. 511, bootstrap)?
A: 14.6 (12.7–16.5) %

Q: What about the “Ka, Bootstrap estimate Median (95% CI)” value (final model no. 511, bootstrap) of the same compound?
A: 1.50 (1.23–1.80) 1/h

Q: What about the “Proportional residual error, Bootstrap estimate Median (95% CI)” value (final model no. 511, bootstrap) of the same compound?
A: 19.8 (18.6–21.2) %

Q: What about the “Q/F, Bootstrap estimate Median (95% CI)” value (final model no. 511, bootstrap) of the same compound?
A: 0.534 (0.331–0.823) L/h

Q: What about the “Vc/F, Bootstrap estimate Median (95% CI)” value (final model no. 511, bootstrap) of the same compound?
A: 14.8 (13.9–15.5) L

Q: What about the “Vp/F, Bootstrap estimate Median (95% CI)” value (final model no. 511, bootstrap) of the same compound?
A: 2.49 (1.74–3.26) L

Q: And the “Effect of formulation on Ka, Estimate (95% CI)” value (final model no. 511, multiplier, tablet vs suspension)?
A: 0.362 (0.262–0.462)

Q: What about the “Effect of body weight on Vc/F, Estimate (95% CI)” value (final model no. 511, power exponent on body weight/62.6) of the same compound?
A: 1.04 (0.960–1.12)

Q: And the “Ka, Estimate (95% CI)” value (final model no. 511, typical value (suspension, not within 2 h after a meal))?
A: 1.50 (1.25–1.75) 1/h

Q: What about the “antiviral effects between the 375/125 mg and 750/250 mg doses” value ([5]; C24 on day 1 between 8.43 and 61.0 μg/mL) of the same compound?
A: did not differ

Q: What about the “virus RNA decrease across exposure categories (C24 on day 1 quartiles)” value ([5]; day 4, within the exposure range evaluated, phase III of SCORPIO-SR) of the same compound?
A: decreased to a similar extent in all categories

Q: What about the “change from baseline in the amount of SARS-CoV-2 viral RNA on day 4, versus placebo” value ([5]; ensitrelvir dosing groups, phase III of SCORPIO-SR) of the same compound?
A: lower in the ensitrelvir dosing group than in the placebo group

Q: What about the “effect of food intake on pharmacokinetic profiles” value [6] of the same compound?
A: not substantially affected

Q: What about the “recovered in the urine as unchanged ensitrelvir” value ([6]; dose groups ranging from 20 to 1000 mg) of the same compound?
A: 12.9–21.8%

Q: What about the “effect of fed state on Cmax” value ([6]; fed state with a high-fat/high-calorie meal vs fasted, phase I study) of the same compound?
A: not affected

Q: And the “pharmacokinetic profiles among various populations” value ([6]; including healthy white participants)?
A: not meaningfully different

Q: What about the “terminal elimination half-life (t½,z)” value ([6]; single administration) of the same compound?
A: 42.2 to 48.1 h

Q: What about the “increase of Cmax and AUC0–inf with dose” value ([6]; single oral administration, 20 to 2000 mg, fasted state) of the same compound?
A: almost dose-proportional

Q: And the “time at which maximum plasma concentration is reached” value ([6]; single oral administration)?
A: around 2.50 h
